SMILES strings stand for the structures.

The values below come from ChEMBL document CHEMBL1141957, “Screening of electrophilic compounds yields an aziridinyl peptide as new active-site directed SARS-CoV main protease inhibitor” (Bioorg Med Chem Lett, 2005).

One experiment has as its target Replicase polyprotein 1a (Severe acute respiratory syndrome-related coronavirus) (UniProt P0C6U8). The experiment in a line: Inhibition of Mpro in SARS-CoV at 100 uM in FRET-based assay. Summed up:
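Fluorimetric read-out: SARS-CoV Mpro cleavage of a FRET-pair-labeled peptide substrate. Percent inhibition reported as the mean of at least 2 independent assays.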
Take `C[C@H]1O[C@H]1C(=O)N[C@@H](Cc1ccccc1)C(=O)OCc1ccccc1`: the inhibition was determined as 15%. The same measure, in the same setting: with `COC(=O)C1CN1[C@H](C(=O)OCc1ccccc1)C(C)C` (stereo partly specified) the figure was 20%; with `C[C@H]1[C@@H](C(=O)N[C@@H](Cc2ccccc2)C(=O)OCc2ccccc2)N1Cc1ccccc1` (stereo partly specified), 24%. Still for that read-out and setting: with `COC(=O)C1CN1CCCC[C@H](NC(=O)OCc1ccccc1)C(=O)OC` (stereo partly specified) the figure was 48%; with `C[C@@H]1O[C@@H]1C(=O)N[C@@H](Cc1ccccc1)C(=O)OCc1ccccc1`, 28%. On the same count and under the same terms, with `CC[C@H](C)[C@@H](C(=O)OCc1ccccc1)N1CC1C(=O)OC` (stereo partly specified) the figure was 30%. Regarding `CC(C)[C@H](NC(=O)[C@@H]1O[C@@H]1C)C(=O)OCc1ccccc1`, the inhibition was found to be 10%. In the case of `O=C(N[C@@H](Cc1ccccc1)C(=O)OCc1ccccc1)C1C(c2ccccc2)N1Cc1ccccc1` (stereo partly specified), the inhibition worked out at 30%. On the same count and under the same terms, as for `COC(=O)C1CN1[C@@H](CCSC)C(=O)OC` (stereo partly specified), the figure is 28%; as for `COC(=O)CN1CC1C(=O)OC` (stereo unspecified), 30%.

For `CCOC(=O)C1OC1C(=O)N[C@@H](Cc1ccccc1)C(=O)OCc1ccccc1` (stereo partly specified), the inhibition was 22%. On the same count and under the same terms, with `CCOC(=O)[C@H]1[C@H](C(=O)OCC)N1C(=O)[C@@H]1CCCN1C(=O)[C@H](CC(C)C)NC(=O)OC(C)(C)C` the figure was 16%. The same measure, in the same setting: with `COC(=O)C1CN1CC(=O)OCc1ccccc1` (stereo unspecified) the figure was 26%.

`CCOC(=O)[C@H]1[C@H](C(=O)OCC)N1C(=O)[C@@H](NC(=O)OC(C)(C)C)C(C(C)C)N1CCC1` (stereo partly specified) showed an inhibition of 16%. Still for that read-out and setting: with `CC1C(C(=O)N[C@@H](Cc2ccccc2)C(=O)OCc2ccccc2)N1Cc1ccccc1` (stereo partly specified) the figure was 34%.

Regarding `COC(=O)C1CN1[C@@H](C)C(=O)OC` (stereo partly specified), the inhibition was determined as 39%.

As for `CCOC(=O)[C@H]1N[C@@H]1C(=O)NCC(=O)NCC(=O)OCc1ccccc1`, the inhibition stood at 54%. Turning to `COC(=O)C1CN1[C@@H](CC(=O)OCc1ccccc1)C(=O)OCc1ccccc1` (stereo partly specified), the inhibition amounted to 28%.

`CC(C)[C@H](NC(=O)C1C(c2ccccc2)N1Cc1ccccc1)C(=O)OCc1ccccc1` (stereo partly specified) gave an inhibition of 22%. With `COC(=O)C1CN1[C@@H](CC(C)C)C(=O)OCc1ccccc1` (stereo partly specified), the inhibition came out at 34%. The same measure, in the same setting: as for `CC(C)(C)OC(=O)N[C@H](C(=O)N1[C@H](C(=O)OCc2ccccc2)[C@H]1C(=O)OCc1ccccc1)N1CCCCC1`, the figure is 29%. As for `COC(=O)C1CN1[C@H](C(=O)OC)C(C)C` (stereo partly specified), the inhibition came out at 30%.

For the next experiment the target is unchanged. The experiment in a line: Inhibition of Mpro in SARS-CoV at 100 uM in HPLC assay.
Consider `CCOC(=O)[C@H]1N[C@@H]1C(=O)NCC(=O)NCC(=O)OCc1ccccc1`, for which the inhibition came out at 75%.

The target in the next experiment is Procathepsin L (Homo sapiens, UniProt P07711). The experiment in a line: Inhibitory activity against cathepsin L.
Sequence of Procathepsin L (P07711 whole entry): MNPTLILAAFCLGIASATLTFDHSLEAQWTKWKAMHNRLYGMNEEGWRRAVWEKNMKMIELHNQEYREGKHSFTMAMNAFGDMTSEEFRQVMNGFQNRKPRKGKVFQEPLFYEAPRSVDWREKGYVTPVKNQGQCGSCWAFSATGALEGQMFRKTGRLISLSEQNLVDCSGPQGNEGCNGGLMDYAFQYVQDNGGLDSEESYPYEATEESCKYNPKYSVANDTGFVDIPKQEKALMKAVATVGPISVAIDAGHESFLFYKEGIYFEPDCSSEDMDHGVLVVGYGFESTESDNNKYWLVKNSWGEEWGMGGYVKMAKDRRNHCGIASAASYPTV
In turn, `CCOC(=O)[C@H]1[C@H](C(=O)OCC)N1C(=O)[C@@H](NC(=O)OC(C)(C)C)C(C(C)C)N1CCC1` (stereo partly specified) registered a Ki of 4.8 µM. `CC(C)(C)OC(=O)N[C@H](C(=O)N1[C@H](C(=O)OCc2ccccc2)[C@H]1C(=O)OCc1ccccc1)N1CCCCC1`: affinity was put at a Ki of 6.4 µM.

Another experiment has as its target Replicase polyprotein 1a (Severe acute respiratory syndrome-related coronavirus) (UniProt P0C6U8). The experiment in a line: Inhibition of Mpro in SARS-CoV at 100uM.
With `CCOC(=O)C1C(C)N1Cc1ccccc1` (stereo unspecified), the inhibition is < 10%. Regarding `CC(C)C[C@@H]1O[C@@H]1[C@H](Cc1ccccc1)NC(=O)OC(C)(C)C`, the inhibition was < 10%. Same read-out and setting: as for `COC(=O)C1(C(=O)OC)C(C)N1C(=O)OC(C)(C)C` (stereo unspecified), the figure is < 10%. Same read-out and setting: with `COC(=O)C1(C(=O)OC)NC1C` (stereo unspecified) the figure was < 10%; with `C[C@H]1O[C@H]1C(=O)N[C@H](Cc1ccccc1)C(=O)OCc1ccccc1`, < 10%; with `C[C@@H]1O[C@@H]1C(=O)N[C@H](Cc1ccccc1)C(=O)O`, < 10%. Still for that read-out and setting: with `COC(=O)CN1CC1C(=O)N[C@@H](Cc1ccccc1)C(=O)OC` (stereo partly specified) the figure was < 10%. As for `C[C@H]1O[C@H]1C(=O)O`, the inhibition was < 10%. `COC(=O)[C@H]1O[C@H]1C(=O)OC`: the inhibition was < 10%. Still for that read-out and setting: with `COC(=O)C1C(c2ccccc2)N1Cc1ccccc1` (stereo unspecified) the figure was < 10%; with `CCOC(=O)[C@H]1N[C@H]1C(=O)OCC`, < 10%; with `CCOC(=O)N1C(C)C1(C(=O)OC)C(=O)OC` (stereo unspecified), < 10%. On the same count and under the same terms, with `CCOC(=O)[C@H]1N[C@@H]1C(=O)N[C@H](C(=O)OCc1ccccc1)[C@@H](C)CC` the figure was < 10%. Take `C[C@@H]1O[C@@H]1C(=O)N[C@H](Cc1ccccc1)C(=O)OCc1ccccc1`: the inhibition is < 10%. The same measure, in the same setting: as for `COC(=O)[C@H]1N[C@H]1C(=O)OC`, the figure is < 10%. On the same count and under the same terms, with `C[C@H]1O[C@H]1C(=O)N[C@@H](Cc1ccccc1)C(=O)O` the figure was < 10%.

One may read the inhibition as the share of the control response that was lost under treatment. High values mean strong suppression, low ones little suppression. By Ki is commonly meant the equilibrium dissociation constant of an inhibitor or competing ligand from its target. A lower Ki goes with higher affinity.
